Measured values as given in publication PMC10958515 (ACS Chemical Neuroscience, 2024).
Where two headings read alike, the source gives them in different places.

How the values were obtained:
seizures = conditions: cited from earlier work
hNaV1.1 = hNaV1.1 (Homo sapiens, UniProt P35498); assay: Qube automated patch-clamp, NaV subtype inhibition; assay type: cell-based
hNaV1.2 = hNaV1.2 (Homo sapiens, UniProt Q99250); assay: Qube automated patch-clamp, NaV subtype inhibition; assay type: cell-based
hNaV1.5 = hNaV1.5 (Homo sapiens, UniProt Q14524); assay: Qube automated patch-clamp, NaV subtype inhibition; assay type: cell-based
hNaV1.5, sequence (Q14524 whole entry): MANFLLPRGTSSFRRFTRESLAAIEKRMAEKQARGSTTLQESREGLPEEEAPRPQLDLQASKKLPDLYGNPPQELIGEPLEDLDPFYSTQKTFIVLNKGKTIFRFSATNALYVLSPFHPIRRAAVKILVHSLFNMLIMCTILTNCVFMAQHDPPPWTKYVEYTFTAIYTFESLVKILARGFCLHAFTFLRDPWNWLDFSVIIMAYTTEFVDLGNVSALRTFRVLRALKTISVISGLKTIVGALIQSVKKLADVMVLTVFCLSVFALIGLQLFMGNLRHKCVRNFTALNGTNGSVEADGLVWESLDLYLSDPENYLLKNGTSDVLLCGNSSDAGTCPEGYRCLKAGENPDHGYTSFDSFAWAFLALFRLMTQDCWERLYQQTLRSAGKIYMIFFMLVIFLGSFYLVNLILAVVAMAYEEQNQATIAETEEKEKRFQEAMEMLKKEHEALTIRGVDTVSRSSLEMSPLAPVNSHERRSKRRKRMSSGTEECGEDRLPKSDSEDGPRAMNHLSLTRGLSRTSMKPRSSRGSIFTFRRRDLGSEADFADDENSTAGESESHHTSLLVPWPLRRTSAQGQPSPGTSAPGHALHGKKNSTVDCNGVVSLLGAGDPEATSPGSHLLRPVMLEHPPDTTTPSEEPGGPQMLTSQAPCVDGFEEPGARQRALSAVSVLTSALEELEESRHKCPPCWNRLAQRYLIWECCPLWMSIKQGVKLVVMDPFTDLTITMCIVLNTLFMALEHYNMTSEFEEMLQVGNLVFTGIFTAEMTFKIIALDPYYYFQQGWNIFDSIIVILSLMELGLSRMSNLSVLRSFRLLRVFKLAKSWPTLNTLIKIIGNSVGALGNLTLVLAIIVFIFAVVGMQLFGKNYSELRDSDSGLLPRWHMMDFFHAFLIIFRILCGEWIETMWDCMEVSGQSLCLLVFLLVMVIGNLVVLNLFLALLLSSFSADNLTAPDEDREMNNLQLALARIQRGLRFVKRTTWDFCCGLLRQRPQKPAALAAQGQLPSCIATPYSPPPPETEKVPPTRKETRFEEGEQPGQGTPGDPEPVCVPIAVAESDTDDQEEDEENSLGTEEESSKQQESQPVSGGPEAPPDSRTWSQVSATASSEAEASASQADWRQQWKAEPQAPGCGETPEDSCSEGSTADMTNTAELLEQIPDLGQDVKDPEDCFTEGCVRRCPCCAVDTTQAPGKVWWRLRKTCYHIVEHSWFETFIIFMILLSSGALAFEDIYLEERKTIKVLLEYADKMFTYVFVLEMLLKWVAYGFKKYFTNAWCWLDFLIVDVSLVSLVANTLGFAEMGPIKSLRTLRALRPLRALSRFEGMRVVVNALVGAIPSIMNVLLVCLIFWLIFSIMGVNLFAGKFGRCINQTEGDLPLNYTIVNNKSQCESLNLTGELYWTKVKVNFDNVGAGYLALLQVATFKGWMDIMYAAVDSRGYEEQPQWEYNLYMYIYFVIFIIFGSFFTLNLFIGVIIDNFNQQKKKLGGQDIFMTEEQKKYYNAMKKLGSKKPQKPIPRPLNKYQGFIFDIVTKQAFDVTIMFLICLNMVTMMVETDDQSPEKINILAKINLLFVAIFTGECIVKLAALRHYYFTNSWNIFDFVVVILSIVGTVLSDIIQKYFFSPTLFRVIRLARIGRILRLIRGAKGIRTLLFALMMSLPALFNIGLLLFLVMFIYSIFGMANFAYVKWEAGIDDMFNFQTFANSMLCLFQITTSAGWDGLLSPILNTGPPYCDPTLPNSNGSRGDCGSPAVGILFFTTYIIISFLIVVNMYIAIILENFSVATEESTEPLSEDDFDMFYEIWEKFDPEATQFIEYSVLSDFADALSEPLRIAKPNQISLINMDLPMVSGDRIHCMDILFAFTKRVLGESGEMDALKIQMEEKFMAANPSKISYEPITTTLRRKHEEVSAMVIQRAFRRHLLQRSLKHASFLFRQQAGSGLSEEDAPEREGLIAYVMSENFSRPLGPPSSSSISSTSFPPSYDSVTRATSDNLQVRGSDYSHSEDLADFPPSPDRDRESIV

NaV1.6 [1] = target: T1, NaV1.6 (Homo sapiens, UniProt Q9UQD0); assay: Steady-state and use-dependent inhibition; assay type: cell-based; conditions: V0.5 holding potential
T1 sequence (Q9UQD0 whole entry): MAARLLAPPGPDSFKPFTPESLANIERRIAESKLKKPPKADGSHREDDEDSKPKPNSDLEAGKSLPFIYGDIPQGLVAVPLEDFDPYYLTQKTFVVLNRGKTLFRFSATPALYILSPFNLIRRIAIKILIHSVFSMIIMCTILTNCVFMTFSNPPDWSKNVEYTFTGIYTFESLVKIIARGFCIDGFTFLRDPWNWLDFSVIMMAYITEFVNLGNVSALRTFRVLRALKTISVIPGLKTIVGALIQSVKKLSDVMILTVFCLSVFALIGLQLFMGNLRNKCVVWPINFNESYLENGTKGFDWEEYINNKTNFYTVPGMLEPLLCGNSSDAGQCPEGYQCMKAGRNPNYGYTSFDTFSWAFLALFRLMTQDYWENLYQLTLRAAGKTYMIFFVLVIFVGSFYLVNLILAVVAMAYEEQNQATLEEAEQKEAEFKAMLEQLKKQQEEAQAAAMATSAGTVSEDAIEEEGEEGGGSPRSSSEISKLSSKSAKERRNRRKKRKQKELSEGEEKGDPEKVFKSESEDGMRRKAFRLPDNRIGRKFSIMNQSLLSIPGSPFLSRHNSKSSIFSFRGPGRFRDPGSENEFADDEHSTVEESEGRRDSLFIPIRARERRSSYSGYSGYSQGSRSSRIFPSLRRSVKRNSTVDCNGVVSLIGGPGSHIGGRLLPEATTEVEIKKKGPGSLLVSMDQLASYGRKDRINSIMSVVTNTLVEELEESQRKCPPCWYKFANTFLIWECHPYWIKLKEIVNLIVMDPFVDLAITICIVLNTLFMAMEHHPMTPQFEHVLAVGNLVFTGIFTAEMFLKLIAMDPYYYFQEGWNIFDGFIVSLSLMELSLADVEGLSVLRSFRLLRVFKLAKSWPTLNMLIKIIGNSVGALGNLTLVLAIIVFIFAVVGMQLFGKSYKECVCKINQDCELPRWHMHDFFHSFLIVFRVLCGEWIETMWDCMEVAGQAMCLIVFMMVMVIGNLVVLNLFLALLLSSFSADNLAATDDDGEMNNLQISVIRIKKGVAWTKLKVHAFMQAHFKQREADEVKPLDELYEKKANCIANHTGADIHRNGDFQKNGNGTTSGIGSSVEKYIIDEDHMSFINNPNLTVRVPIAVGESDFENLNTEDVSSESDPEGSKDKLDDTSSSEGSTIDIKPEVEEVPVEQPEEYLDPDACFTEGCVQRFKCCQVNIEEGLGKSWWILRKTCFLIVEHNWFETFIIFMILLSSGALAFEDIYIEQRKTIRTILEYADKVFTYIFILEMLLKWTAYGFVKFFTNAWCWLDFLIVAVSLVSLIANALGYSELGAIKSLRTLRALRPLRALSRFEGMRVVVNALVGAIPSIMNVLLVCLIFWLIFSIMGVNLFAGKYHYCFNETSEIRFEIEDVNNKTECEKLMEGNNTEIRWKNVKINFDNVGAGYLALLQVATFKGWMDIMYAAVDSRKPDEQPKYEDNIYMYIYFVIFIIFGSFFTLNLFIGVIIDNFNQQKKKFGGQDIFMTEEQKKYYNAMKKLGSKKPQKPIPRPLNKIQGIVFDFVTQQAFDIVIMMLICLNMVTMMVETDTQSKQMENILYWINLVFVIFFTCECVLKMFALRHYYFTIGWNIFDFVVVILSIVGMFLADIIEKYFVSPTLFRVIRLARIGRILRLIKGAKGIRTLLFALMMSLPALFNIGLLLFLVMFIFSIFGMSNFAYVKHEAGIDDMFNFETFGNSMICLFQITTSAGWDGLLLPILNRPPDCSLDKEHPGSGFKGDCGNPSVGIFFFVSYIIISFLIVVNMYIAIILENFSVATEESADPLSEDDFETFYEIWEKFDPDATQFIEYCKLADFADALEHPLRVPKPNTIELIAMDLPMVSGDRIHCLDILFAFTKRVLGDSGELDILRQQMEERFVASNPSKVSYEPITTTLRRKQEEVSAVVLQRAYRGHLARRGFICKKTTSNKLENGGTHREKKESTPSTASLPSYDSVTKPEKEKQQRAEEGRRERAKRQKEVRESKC
T1 sequence (Q92913 1-192 isoform Q92913-2 partner): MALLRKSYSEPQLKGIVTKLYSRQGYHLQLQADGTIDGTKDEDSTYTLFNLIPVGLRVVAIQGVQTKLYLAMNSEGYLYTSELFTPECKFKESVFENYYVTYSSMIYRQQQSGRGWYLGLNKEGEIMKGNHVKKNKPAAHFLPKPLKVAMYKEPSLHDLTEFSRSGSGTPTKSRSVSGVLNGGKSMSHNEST

NaV = conditions: cited from earlier work
NaV1.6 [2] = target: T1, NaV1.6; assay: Recovery from inactivation in presence of compound; assay type: cell-based
Procedure, shortened: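 Human NaV1.6 cells on an automated planar patch-clamp platform at 27 °C. From −120 mV, a 10 s prepulse to 0 mV is followed by a 0 mV test pulse at varying intervals. Mean normalized recovery in compound is fitted biexponentially, and the slow time constant is plotted against concentration. The fraction recovered at 1.7 s quantifies the concentration dependence.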

[3] = IC50 for steady-state inhibition (P1), first pulse

Cc1cc(S(=O)(=O)Nc2cscn2)c(F)cc1N(C)[C@H]1CCN(Cc2ccccc2)C1 [NBI-921352]
efficacy in seizure models in vivo (seizures): efficacious and have improved tolerability in rodent seizure models

NC(=O)N1c2ccccc2C=Cc2ccccc21 [carbamazepine]
IC50 (hNaV1.1): 39.3 µM | IC50 (hNaV1.2): 67.4 µM | IC50 (hNaV1.5): 41.1 µM | IC50 (NaV1.6 [1]; IC50 for UDB (P500), 500th pulse): 16.2 µM | IC50 (NaV1.6 [1]; [3]): 17 µM

COC[C@@H](NC(C)=O)C(=O)NCc1ccccc1 [lacosamide]
potency range (NaV): 10 to 100 µM

Nc1nnc(-c2cccc(Cl)c2Cl)c(N)n1 [lamotrigine]
potency range (NaV): 10 to 100 µM

O=C1NC(=O)C(c2ccccc2)(c2ccccc2)N1 [phenytoin]
IC50 (hNaV1.5): 23.8 µM | time to fully equilibrate with the inactivated states (NaV1.6 [2]): ≤ 10 s | IC50 (NaV1.6 [1]; [3]): 12.1 µM | IC50 (NaV1.6 [1]; read-out: IC50 for UDB (P500), 500th pulse): 6.8 µM
